Measured values from ChEMBL document CHEMBL1149247, “New COX-2/5-LOX inhibitors: apoptosis-inducing agents potentially useful in prostate cancer chemotherapy” (J Med Chem, 2004).
Active and inactive are the calls of the source. The calls are words filed in the database; no cut-off is given here.

Tests used:
LNCaP [1] = assay: Cell cycle arrest in human LNCaP cells by accumulation at S phase at 10 uM after 72 hrs by FACS flow cytometry; format: functional
Summary of the method: (§1)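 LNCaP or PC 3 cells seeded in 6-well plates, synchronized 24 h in serum-free medium, treated 72 h with varying compound concentrations; trypsinized cells pooled with supernatants, pelleted, fixed in cold ethanol overnight at 4 °C, then 30 min in PBS with RNase and propidium iodide. FACScan flow cytometry quantified sub-G1 (sub-diploid), G1, S and G2-M fractions as percent of cells.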

LNCaP [2] = assay: Cell cycle arrest in human LNCaP cells by accumulation at G2M phase at 10 uM after 72 hrs by FACS flow cytometry; format: functional; summary of the method: as §1
LNCaP [3] = assay: Antiproliferative activity against androgen-sensitive human LNCaP cells at 100 uM after 72 hrs by MTT test; format: functional
Summary of the method: (§2)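 Prostate carcinoma cells kept at 37 °C, 5% CO2 in RPMI 1640 with 10% fetal calf serum; seeded 1.8 × 10⁴ (PC 3) or 5.0 × 10⁴ (LNCaP) cells/well, grown 3 days, serum-starved 24 h for synchronization, then exposed 72 h to compounds in medium (<0.1% DMSO); growth read by colorimetric MTT. Mean of at least four independent determinations; single-dose lines at 100 μM.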

LNCaP [4] = assay: Cell cycle arrest in human LNCaP cells by accumulation at G1 phase at 10 uM after 72 hrs by FACS flow cytometry; format: functional; summary of the method: as §1
LNCaP [5] = assay: Cell cycle arrest in human LNCaP cells by accumulation at subG1 phase at 10 uM after 72 hrs by FACS flow cytometry; format: functional; summary of the method: as §1
PC-3 [6] = assay: Antiproliferative activity against androgen-independent human PC3 cells at 100 uM after 72 hrs by MTT test; format: functional; summary of the method: as §2
LNCaP [7] = assay: Cell cycle arrest in human LNCaP cells assessed as induction of G1 block at 100 uM by FACS flow cytometry; format: functional, cell-based; summary of the method: as §1
PC-3 [8] = assay: Cell cycle arrest in human PC3 cells by accumulation at G1 phase at 100 uM after 72 hrs by FACS flow cytometry; format: functional; summary of the method: as §1
LNCaP [9] = assay: Cell cycle arrest in human LNCaP cells by accumulation at G2M phase at 100 uM after 72 hrs by FACS flow cytometry; format: functional; summary of the method: as §1
[10] = target: T1, Polyunsaturated fatty acid 5-lipoxygenase (Homo sapiens, UniProt P09917); assay: Inhibition of 5LOX in human whole blood assessed as inhibition of calcium ionophore A 23187-stimulated 5HETE production by HPLC analysis; format: functional, tissue-based
T1 sequence (P09917 whole entry): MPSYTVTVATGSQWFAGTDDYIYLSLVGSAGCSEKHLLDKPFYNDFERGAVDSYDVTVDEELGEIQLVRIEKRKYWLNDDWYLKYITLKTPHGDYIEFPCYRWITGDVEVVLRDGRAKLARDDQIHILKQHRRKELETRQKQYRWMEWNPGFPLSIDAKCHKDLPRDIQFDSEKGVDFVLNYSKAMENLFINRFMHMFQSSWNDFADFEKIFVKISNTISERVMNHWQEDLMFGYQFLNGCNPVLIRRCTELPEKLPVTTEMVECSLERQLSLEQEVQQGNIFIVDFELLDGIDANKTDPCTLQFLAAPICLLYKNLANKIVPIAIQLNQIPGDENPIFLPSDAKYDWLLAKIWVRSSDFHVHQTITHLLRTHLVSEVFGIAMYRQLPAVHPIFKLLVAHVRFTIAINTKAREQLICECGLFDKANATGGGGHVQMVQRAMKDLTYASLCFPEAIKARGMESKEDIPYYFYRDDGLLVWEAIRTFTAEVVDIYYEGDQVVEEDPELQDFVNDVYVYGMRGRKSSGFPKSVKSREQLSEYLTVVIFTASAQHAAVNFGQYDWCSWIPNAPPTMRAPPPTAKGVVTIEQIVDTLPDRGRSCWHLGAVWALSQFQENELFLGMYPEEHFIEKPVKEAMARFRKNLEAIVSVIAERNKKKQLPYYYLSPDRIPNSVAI
Summary of the method: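 Heparinized human whole blood, 1 mL aliquots, preincubated 15 min at 37 °C with compound or DMSO vehicle; then stimulated with 40 μM A 23187 for 15 min at 37 °C. 5-HETE extracted into ethyl acetate, then HPLC on a C18 column, methanol/water/acetic acid 80:20:0.08, pH 6.0, UV at 234 nm. IC50 from n = 2.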

PC-3 [11] = assay: Cell cycle arrest in human PC3 cells by accumulation at subG1 phase at 100 uM after 72 hrs by FACS flow cytometry; format: functional; summary of the method: as §1
LNCaP [12] = assay: Antiproliferative activity against androgen-sensitive human LNCaP cells after 72 hrs by MTT test; format: functional, cell-based; summary of the method: as §2
[13] = target: Prostaglandin G/H synthase 1 (Homo sapiens, UniProt P23219); assay: Inhibition of COX1 expressed in CHO cells assessed as inhibition of arachidonic acid-stimulated PGE2 production by enzyme immunoassay; format: functional, cell-based
Sequence of Prostaglandin G/H synthase 1 (P23219 whole entry): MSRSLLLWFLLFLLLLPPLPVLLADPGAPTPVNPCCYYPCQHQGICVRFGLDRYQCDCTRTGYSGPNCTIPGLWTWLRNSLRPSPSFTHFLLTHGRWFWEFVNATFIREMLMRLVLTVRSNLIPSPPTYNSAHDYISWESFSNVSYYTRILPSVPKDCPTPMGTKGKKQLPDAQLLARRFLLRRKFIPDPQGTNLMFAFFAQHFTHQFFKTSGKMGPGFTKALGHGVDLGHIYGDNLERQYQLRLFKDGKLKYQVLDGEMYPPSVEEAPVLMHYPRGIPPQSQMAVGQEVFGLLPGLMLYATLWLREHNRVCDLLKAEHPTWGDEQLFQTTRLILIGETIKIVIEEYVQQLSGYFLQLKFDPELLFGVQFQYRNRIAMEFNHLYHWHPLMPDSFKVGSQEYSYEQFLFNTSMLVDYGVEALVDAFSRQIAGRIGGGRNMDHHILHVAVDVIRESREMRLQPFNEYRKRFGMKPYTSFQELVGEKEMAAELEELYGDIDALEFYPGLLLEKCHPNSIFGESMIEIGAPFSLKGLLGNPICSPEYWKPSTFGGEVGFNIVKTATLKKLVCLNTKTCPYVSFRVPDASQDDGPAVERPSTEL

LNCaP [14] = assay: Cell cycle arrest in human LNCaP cells by accumulation at G1 phase at 100 uM after 72 hrs by FACS flow cytometry; format: functional; summary of the method: as §1
LNCaP [15] = assay: Cell cycle arrest in human LNCaP cells by accumulation at subG1 phase at 100 uM after 72 hrs by FACS flow cytometry; format: functional; summary of the method: as §1
PC-3 [16] = assay: Cell cycle arrest in human PC3 cells by accumulation at G2M phase at 100 uM after 72 hrs by FACS flow cytometry; format: functional; summary of the method: as §1
PC-3 [17] = assay: Cell cycle arrest in human PC3 cells by accumulation at S phase at 100 uM after 72 hrs by FACS flow cytometry; format: functional; summary of the method: as §1
LNCaP [18] = assay: Cell cycle arrest in human LNCaP cells by accumulation at S phase at 100 uM after 72 hrs by FACS flow cytometry; format: functional; summary of the method: as §1
PC-3 [19] = assay: Inhibition of MMP9 secretion in androgen-independent human PC3 cells; format: functional, cell-based
PC-3 [20] = assay: Cell cycle arrest in human PC3 cells by accumulation at G1 phase at 10 uM after 72 hrs by FACS flow cytometry; format: functional; summary of the method: as §1
PC-3 [21] = assay: Cell cycle arrest in human PC3 cells by accumulation at S phase at 10 uM after 72 hrs by FACS flow cytometry; format: functional; summary of the method: as §1
[22] = target: T2, Prostaglandin G/H synthase 2 (Homo sapiens, UniProt P35354); assay: Inhibition of COX2 expressed in CHO cells assessed as inhibition of arachidonic acid-stimulated PGE2 production by enzyme immunoassay
T2 sequence (P35354 whole entry): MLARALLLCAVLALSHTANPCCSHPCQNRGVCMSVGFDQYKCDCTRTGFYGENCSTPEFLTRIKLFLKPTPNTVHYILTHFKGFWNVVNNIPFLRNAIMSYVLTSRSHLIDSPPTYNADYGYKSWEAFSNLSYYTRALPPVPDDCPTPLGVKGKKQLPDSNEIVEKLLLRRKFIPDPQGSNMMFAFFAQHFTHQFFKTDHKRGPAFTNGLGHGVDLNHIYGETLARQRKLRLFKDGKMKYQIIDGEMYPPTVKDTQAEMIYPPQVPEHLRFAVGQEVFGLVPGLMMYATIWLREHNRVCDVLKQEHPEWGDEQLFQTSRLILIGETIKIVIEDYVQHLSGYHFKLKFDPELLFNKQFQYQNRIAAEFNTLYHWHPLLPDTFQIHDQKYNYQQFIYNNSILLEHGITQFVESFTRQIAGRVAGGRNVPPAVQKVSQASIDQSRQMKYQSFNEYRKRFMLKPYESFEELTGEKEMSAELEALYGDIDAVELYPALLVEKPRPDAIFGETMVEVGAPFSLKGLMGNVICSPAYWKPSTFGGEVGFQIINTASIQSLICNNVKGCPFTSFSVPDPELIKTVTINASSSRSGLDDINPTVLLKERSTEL

PC-3 [23] = assay: Cell cycle arrest in human PC3 cells by accumulation at G2M phase at 10 uM after 72 hrs by FACS flow cytometry; format: functional; summary of the method: as §1
PC-3 [24] = assay: Cell cycle arrest in human PC3 cells by accumulation at subG1 phase at 10 uM after 72 hrs by FACS flow cytometry; format: functional; summary of the method: as §1
Homo sapiens = organism: Homo sapiens; assay: Selectivity for COX2 over COX1
Summary of the method: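 Ratio of COX-1 to COX-2 IC50s, each taken from PGE2 production in CHO cells transfected with COX-1 or with COX-2. Cells were seeded and, 18 h later, given fresh Ham's F12 with 10% fetal calf serum with or without compound. After 10 min they were stimulated with arachidonic acid, then for 10 min with calcium ionophore A 23187. Intracellular PGE2 was read by enzyme immunoassay, n = 2.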

PC-3 [25] = assay: Antiproliferative activity against androgen-independent human PC3 cells after 72 hrs by MTT test; format: functional, cell-based; settings: PC-3, 72 h; summary of the method: as §2
LNCaP [26] = assay: Cell cycle arrest in human LNCaP cells by accumulation at subG1 phase at 50 uM after 72 hrs by FACS flow cytometry; format: functional; summary of the method: as §1
PC-3 [27] = assay: Cell cycle arrest in human PC3 cells by accumulation at S phase at 50 uM after 72 hrs by FACS flow cytometry; format: functional; summary of the method: as §1
PC-3 [28] = assay: Cell cycle arrest in human PC3 cells by accumulation at G2M phase at 50 uM after 72 hrs by FACS flow cytometry; format: functional; summary of the method: as §1
PC-3 [29] = assay: Cell cycle arrest in human PC3 cells by accumulation at G1 phase at 50 uM after 72 hrs by FACS flow cytometry; format: functional; summary of the method: as §1
LNCaP [30] = assay: Cell cycle arrest in human LNCaP cells by accumulation at G1 phase at 50 uM after 72 hrs by FACS flow cytometry; format: functional; summary of the method: as §1
LNCaP [31] = assay: Cell cycle arrest in human LNCaP cells by accumulation at G2M phase at 50 uM after 72 hrs by FACS flow cytometry; format: functional; summary of the method: as §1
PC-3 [32] = assay: Cell cycle arrest in human PC3 cells by accumulation at subG1 phase at 50 uM after 72 hrs by FACS flow cytometry; format: functional; summary of the method: as §1
LNCaP [33] = assay: Cell cycle arrest in human LNCaP cells by accumulation at S phase at 50 uM after 72 hrs by FACS flow cytometry; format: functional; summary of the method: as §1

| SMILES | Activity (LNCaP [1]) [%] | Activity (LNCaP [2]) [%] | Activity (LNCaP [4]) [%] | Activity (LNCaP [5]) [%] | Activity (PC-3 [6]) [%] | IC50 [10] [µM] | IC50 (LNCaP [12]) [µM] | IC50 [13] [µM] | IC50 (PC-3 [25]) [µM] | other results |
| --- | --- | --- | --- | --- | --- | --- | --- | --- | --- | --- |
| CS(=O)(=O)c1ccc(C2=C(c3ccccc3)C(=O)OC2)cc1 [ROFECOXIB] | 11.4 | 15.2 | 69.4 | 4 | 15 |  |  |  |  | Activity (LNCaP [3]): 0%; Activity (LNCaP [7]): inactive |
| COC1(c2cc(F)cc(OCc3cc(-c4ccccc4)n(-c4ccc(S(C)(=O)=O)cc4)n3)c2)CCOCC1 | 11.2 | 14.7 | 70.1 | 3.6 | 45 | 0.3 | 83.4 | 26.1 |  | Activity (PC-3 [8]): 67.8%; Activity (LNCaP [9]): 12%; Activity (PC-3 [11]): 1.2%; Activity (LNCaP [14]): 74.2%; Activity (LNCaP [15]): 3.9%; Activity (PC-3 [16]): 25.9%; Activity (PC-3 [17]): 5.1%; Activity (LNCaP [18]): 9.9% |
| COC1(c2cc(F)cc(OCc3cc(-c4ccccc4)n(-c4ccc(S(N)(=O)=O)cc4)n3)c2)CCOCC1 | 6.9 | 8.2 | 74.2 | 10.8 |  | 0.74 | 49.7 | 25.7 | 45.9 | Activity (PC-3 [19]): Active; Activity (PC-3 [20]): 71.5%; Activity (PC-3 [21]): 6.6%; IC50 [22]: 0.1 µM; Activity (PC-3 [23]): 19.5%; Activity (PC-3 [24]): 2.1%; Selectivity ratio (Homo sapiens): 257 |
| Cc1ccc(-c2cc(C(F)(F)F)nn2-c2ccc(S(N)(=O)=O)cc2)cc1 [CELECOXIB] | 9 | 11.3 | 75.7 | 3.9 |  | > 10 | 50.4 |  | 47 | Activity (LNCaP [26]): 4%; Activity (PC-3 [27]): 5.8%; Activity (PC-3 [28]): 23.5%; Activity (PC-3 [29]): 68.5%; Activity (LNCaP [30]): 78%; Activity (LNCaP [31]): 11.1%; Activity (PC-3 [32]): 2.4%; Activity (LNCaP [33]): 6.9% |
